Screens: PubChem, Broad Institute
Rows were chosen to be rich in hits. Some 3.5% of all compounds tested hit in one or more screens of this group.
DENV2 CPE rescue = DENV2-induced cell death inhibition; DENV2-infected cells, cytopathic effect rescue, plate reader; CPE inhibition, % at 9.99 µM; hit rate 1.7% among 350,000; in the data active = CPE inhibition above about 20%, passing the limit was not always enough; tested in BHK-21 cells;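 also: 0% = median of neutral control wells and 100% = median of positive control wells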
PGC1a acetyl inh = PGC1a acetylation modulation, inhibitor mode | U2OS PGC1a acetylation, AlphaScreen anti-acetyl-lysine; with virally co-expressed GCN5 acetyltransferase | inhibition, % at 15.6 µM | hit rate 0.17% among 350,000 | AID 651687;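 active = every replicate shows inhibition of at least 40%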;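 also: 0% = neutral control wells and 100% = positive control wells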
HIV Env fusion = HIV envelope-mediated fusion inhibition | HeLa-JRFL Env/CEM21 cell fusion, luciferase | inhibition, % at 12.3 µM | hit rate 1.1% among 360,000;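 active = mean replicate inhibition score of at least 50 and every replicate individually at or above 50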;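 also: 0% = plate neutral controls and 100% = maraviroc near 300 nM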
FN deposition inh = fibronectin deposition inhibition | hit rate 0.086% among 350,000 | AH1F fibroblasts, Alexa488-fibronectin deposition fluorescence, overnight | inhibition, % at 12.6 µM;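 active = mean inhibition across replicates of 30% or more, regardless of how many single replicates reach that level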;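 also: positive control wells lacked labelled fibronectin entirely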
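Test system: AH1F fibroblast monolayer depositing Alexa488-labelled fibronectin into matrix. Input: 10000 cells per well. Technique: fluorescence, ex 485 nm, em 525 nm. Buffer or medium: DMEM plus 2% serum, read in PBS. Timing: 1 h cell adhesion before compound, then overnight fibronectin incubation. Compound: single dose, pinned. Read-out basis: inhibition from reduced deposited-fibronectin fluorescence.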
PglD inh = inhibitors of Campylobacter jejuni PglD acetyltransferase | purified PglD enzyme, DTNB colorimetric CoA detection | inhibition, % at 12.5 µM | hit rate 0.098% among 360,000; in the data active = inhibition above about 16%, passing the limit was not always enough
Ecoli rRNA inh = selective bacterial rRNA inhibition in E. coli. hit rate 1.6% among 350,000. AID 720706. GFP signal change (wild-type ribosome), % (no concentration beside the values). E. coli WT GFP vs humanized-ribosome RFP mutants, fluorescence, 24 h; stronger effect = lower value; DMSO median 0, no signal -100;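 active = significant combined selectivity score with lowered wild-type GFP, culture density cut under 30%, mutant RFP and density less affected; inactive = any of these conditions unmet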
* hit, by the source's call; ? = inconclusive; . = no result shown; [ ] = dose if it differs, or a comment.

SMILES	DENV2 CPE rescue	PGC1a acetyl inh	HIV Env fusion	FN deposition inh	PglD inh	Ecoli rRNA inh
CCCNC(=O)C[C@H]1CC[C@@H]2[C@H](COC[C@H](O)CN2C(=O)CC)O1	82.8*	0.6	.	6.5	1.4	-0.7
Cc1nn(C2CCS(=O)(=O)C2)c(Cl)c1/C=C/C(=O)OCC(=O)c1cc(C)n(-c2ccc(F)cc2)c1C (centres undefined)	-0.6	11.6	55.0*	-6.4	.	-6.9
COc1ccc(CN(C)C[C@@H]2Oc3c(NS(=O)(=O)c4cn(C)cn4)cccc3C(=O)N([C@H](C)CO)C[C@H]2C)cc1	?	4.6	.	.	1.8	3.0
COCCNC(=O)C[C@H]1CC[C@H]2[C@@H](COc3ccc(NC(=O)COC)cc3C(=O)N2C)O1	?	1.7	-18.5[16.7 µM]	-11.8	-1.1	3.2
CCn1c(C)cc(C(=O)CN2C(=O)c3ccccc3S2(=O)=O)c1C	7.9	.	98.5*	2.5	-2.0	4.9
CC(=O)N1CC2(C1)[C@@H](c1ccccc1)[C@@H](CO)N2CC1CCOCC1	21.8*	1.2	.	.	.	5.4
C[C@@H]1CCCCO[C@@H](CN(C)Cc2ccc(C(F)(F)F)cc2)[C@H](C)CN([C@H](C)CO)C(=O)c2cc(NC(=O)Nc3ccc4c(c3)OCO4)ccc2O1	11.7	-4.8	65.0*[16.7 µM]	.	7.9	-6.9
O=C(Nc1ccc(F)cc1)N1CCc2ccccc2C1	-3.8	6.8	12.4	-3.0	.	-14.1
O=C(NC12CC3CC(CC(C3)C1)C2)N1CCN(c2ncccn2)CC1	-7.8	.	-0.1	-1.2	.	-20.7*
CCCCN(C)C(=O)C(Cc1ccccc1)NS(=O)(=O)c1ccc2c(c1)CCC(=O)N2 (centres undefined)	-8.4	-17.9	67.0*	-4.1	-4.8	-2.3
CC/C=C/C(=O)N1CC2(CC(c3cccc(NC(=O)COc4ccc(Cl)cc4)c3)=NO2)C[C@H]1C(N)=O (some centres undefined)	22.3*	.	3.5	5.0	3.9	-9.1
COc1ccc(S(=O)(=O)N[C@H]2CC[C@@H](CC(=O)NCCc3ccccc3)O[C@H]2CO)cc1	0.1	-7.9	-11.6[16.7 µM]	-3.9	2.1	-1.5
Cc1cccc(NC(=O)c2c([N+](=O)[O-])c(C(C)(C)C)nn2C)c1	8.7	.	.	3.1	.	13.2
CC(C)(O)C(O)COc1c2ccoc2cc2oc(=O)ccc12 (centres undefined)	?	-3.9	.	.	2.7	2.3
Cc1cc(C(=O)Nc2ccc3c(c2)C(=O)N(C)[C@@H]2CC[C@H](CC(=O)N[C@@H](C)c4ccccc4)O[C@@H]2CO3)no1	-6.9	0.7	0.3[16.7 µM]	-5.9	-2.7	-2.0
C[C@@H]1CN([C@@H](C)CO)C(=O)c2cccc(NC(=O)Nc3ccccc3)c2O[C@H]1CN(C)S(=O)(=O)c1ccccc1	39.5*	-1.3	1.6[16.7 µM]	.	-0.8	-0.8
COc1cccc(S(=O)(=O)N[C@@H]2C=C[C@@H](CC(=O)NC3CCC3)O[C@@H]2CO)c1	7.3	-3.2	15.2[16.7 µM]	0.7	4.2	0.8
COc1ccc(C2=NS(=O)(=O)N(C)C(C(=O)N3CCCCC3C)=C2)cc1 (centres undefined)	2.7	.	60.1*	-5.0	-4.0	-1.7
COc1ccc2c3c([nH]c2c1)[C@@H](CO)N(C(=O)c1cnccn1)CC31CCN(S(C)(=O)=O)CC1	33.7*	-0.8	.	.	.	4.9
COc1ccccc1CNC(=O)CCCN1C(=O)COc2ccc(C)cc21	.	-46.2	-9.1	1.0	-2.2	.
Nc1ccc(Nc2nc(-c3ccncc3)cs2)cc1	5.6	-6.8	.	.	5.4	-17.0*
C[C@H]1CCCCO[C@@H](CN(C)S(=O)(=O)c2ccccc2)[C@@H](C)CN([C@@H](C)CO)C(=O)c2cc(NC(=O)C3CCCCC3)ccc2O1	-15.8	0.8	6.8[16.7 µM]	3.1	4.5	0.2
C[C@H](CO)N1C[C@H](C)[C@@H](CN(C)Cc2ccc(Oc3ccccc3)cc2)Oc2c(NC(=O)Cc3ccccc3)cccc2C1=O	.	.	.	.	.	5.8
COc1ccc(CN2[C@H](CO)[C@H]3c4ccccc4N(C(=O)Nc4ccc(F)cc4)C[C@H]32)cc1	21.9*	0.5	.	.	-3.6	-4.1
COc1ccc(C2/C=C\CN(C(=O)Nc3ccc(C(F)(F)F)cc3)CC(=O)N2Cc2ccc(F)cc2)cc1 (centres undefined)	.	.	.	.	-5.1	.
CCc1cccc(C)c1NC(=S)NCC1CCN(c2ccc(OC)cc2)C1 (centres undefined)	-1.8	5.9	-129.9	-5.5	3.2	-13.4
